From ChEMBL document CHEMBL1641431, “Triazoloquinazolinediones as novel high affinity ligands for the benzodiazepine site of GABA(A) receptors” (Bioorg Med Chem, 2011)
One block for each compound: values may come before it.

Tests used:
[1] = Displacement of [3H]flumazenil form benzodiazepine-binding site of GABA(A) receptor in rat cortical membrane after 30 mins by glass fiber filtration assay; type: cell membranes; conditions: in the assay text read “after 40 mins” for “after 30 mins”
In short: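 Rat cortex homogenized in 30 mM Tris–HCl pH 7.4, washed by 27,000g spins, held at 37 °C for 30 min, stored at −20 °C. Membranes (1 mg original tissue/0.55 mL) in 50 mM Tris–citrate pH 7.1 with 1 nM final [3H]flumazenil, 40 min at 0–4 °C. GF/C filtration. Nonspecific binding with 1 µM clonazepam. IC50 from 4–6 concentrations; Ki = IC50/(1+L/KD).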

[2] = species on record: Homo sapiens; assay: Selectivity ratio of Ki for human recombinant alpha5beta3gamma2 GABA(A) receptor to Ki for human recombinant alpha1beta3gamma2 GABA(A) receptor
In short: (§1)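 Ratio of the Ki at the named subtype to the Ki at α1β3γ2. Both Ki values come from [3H]flumazenil (1 nM) displacement on membranes of HEK cells with human receptors, run 40 min at 0–4 °C with GF/C filtration. Ki = IC50/(1+L/KD).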

[3] = target: T1, GABA-A receptor; alpha-2/beta-3/gamma-2 (Homo sapiens, UniProt P18507+P28472+P47869); assay: Displacement of [3H]flumazenil human recombinant alpha2beta3gamma2 GABA(A) receptor expressed in HEK293 cells after 30 mins by glass fiber filtration assay; type: cell-based; conditions: in the assay text read “after 40 mins” for “after 30 mins”
T1 sequence (P18507 whole entry): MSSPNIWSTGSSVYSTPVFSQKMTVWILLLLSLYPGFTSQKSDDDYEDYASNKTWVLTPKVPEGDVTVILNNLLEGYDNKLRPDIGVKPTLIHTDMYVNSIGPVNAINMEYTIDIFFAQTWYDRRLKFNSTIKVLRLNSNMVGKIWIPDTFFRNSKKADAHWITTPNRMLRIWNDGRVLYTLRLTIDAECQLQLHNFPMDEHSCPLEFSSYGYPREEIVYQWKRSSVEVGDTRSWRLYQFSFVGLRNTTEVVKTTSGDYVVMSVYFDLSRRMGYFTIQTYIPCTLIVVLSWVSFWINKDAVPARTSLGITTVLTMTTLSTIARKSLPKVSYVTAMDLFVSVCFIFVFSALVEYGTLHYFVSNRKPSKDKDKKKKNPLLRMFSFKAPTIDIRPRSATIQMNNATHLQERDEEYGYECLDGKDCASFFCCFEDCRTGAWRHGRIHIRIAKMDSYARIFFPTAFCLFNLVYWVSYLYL
T1 sequence (P28472 whole entry): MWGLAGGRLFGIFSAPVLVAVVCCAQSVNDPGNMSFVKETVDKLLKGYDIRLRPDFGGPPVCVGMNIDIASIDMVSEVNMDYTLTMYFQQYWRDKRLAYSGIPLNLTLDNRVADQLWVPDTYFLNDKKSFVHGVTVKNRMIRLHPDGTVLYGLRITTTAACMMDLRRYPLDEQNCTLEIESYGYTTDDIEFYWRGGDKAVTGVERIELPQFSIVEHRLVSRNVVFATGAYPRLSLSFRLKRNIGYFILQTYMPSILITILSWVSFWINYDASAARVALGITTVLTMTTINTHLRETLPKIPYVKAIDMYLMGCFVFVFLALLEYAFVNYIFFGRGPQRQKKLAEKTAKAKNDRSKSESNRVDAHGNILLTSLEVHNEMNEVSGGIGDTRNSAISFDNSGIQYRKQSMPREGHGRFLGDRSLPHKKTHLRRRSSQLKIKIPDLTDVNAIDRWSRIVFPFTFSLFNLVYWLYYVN
T1 sequence (P47869 whole entry): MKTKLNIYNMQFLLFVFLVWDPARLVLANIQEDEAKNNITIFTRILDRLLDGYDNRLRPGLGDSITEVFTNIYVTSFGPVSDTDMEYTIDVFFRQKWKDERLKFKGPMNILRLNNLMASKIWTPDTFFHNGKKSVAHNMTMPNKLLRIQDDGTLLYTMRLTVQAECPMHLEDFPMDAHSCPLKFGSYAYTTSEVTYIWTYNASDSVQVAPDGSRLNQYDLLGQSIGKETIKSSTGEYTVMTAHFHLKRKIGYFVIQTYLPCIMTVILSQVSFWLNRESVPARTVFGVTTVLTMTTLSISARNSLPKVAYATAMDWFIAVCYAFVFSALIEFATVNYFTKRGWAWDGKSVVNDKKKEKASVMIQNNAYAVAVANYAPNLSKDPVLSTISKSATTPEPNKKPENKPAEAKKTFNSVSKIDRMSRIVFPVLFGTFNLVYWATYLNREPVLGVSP
In short: (§2)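 HEK cell membranes carrying human receptors in 50 mM Tris–citrate pH 7.1 with 1 nM final [3H]flumazenil, incubated 40 min on ice (0–4 °C). Filtered on GF/C and washed with ice-cold buffer. Clonazepam 1 µM final defined nonspecific binding. IC50 from 4–6 test concentrations, converted by Ki = IC50/(1+L/KD). Mean ± SD of three determinations.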

[4] = target: T2, GABA-A receptor; alpha-3/beta-3/gamma-2 (Homo sapiens, UniProt P18507+P28472+P34903); assay: Displacement of [3H]flumazenil human recombinant alpha3beta3gamma2 GABA(A) receptor expressed in HEK293 cells after 30 mins by glass fiber filtration assay; type: cell-based; conditions: in the assay text read “after 40 mins” for “after 30 mins”; in short: as §2
T2 sequence (P18507 whole entry): T1 sequence (P18507 whole entry)
T2 sequence (P28472 whole entry): T1 sequence (P28472 whole entry)
T2 sequence (P34903 whole entry): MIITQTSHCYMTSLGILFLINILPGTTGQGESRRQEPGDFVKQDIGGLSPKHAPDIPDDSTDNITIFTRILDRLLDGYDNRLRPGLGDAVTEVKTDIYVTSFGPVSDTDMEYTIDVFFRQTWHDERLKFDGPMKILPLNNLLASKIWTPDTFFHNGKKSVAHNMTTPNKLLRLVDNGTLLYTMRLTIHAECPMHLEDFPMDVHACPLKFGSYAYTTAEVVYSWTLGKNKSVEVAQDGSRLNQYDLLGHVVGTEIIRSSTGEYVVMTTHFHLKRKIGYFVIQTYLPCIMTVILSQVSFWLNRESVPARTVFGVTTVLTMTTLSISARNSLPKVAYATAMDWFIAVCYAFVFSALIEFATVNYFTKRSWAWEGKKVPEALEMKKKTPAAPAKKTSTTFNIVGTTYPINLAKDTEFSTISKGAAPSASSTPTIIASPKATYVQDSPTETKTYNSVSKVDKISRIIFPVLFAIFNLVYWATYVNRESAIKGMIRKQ

[5] = target: T3, GABA-A receptor; alpha-5/beta-3/gamma-2 (Homo sapiens, UniProt P18507+P28472+P31644); assay: Displacement of [3H]flumazenil human recombinant alpha5beta3gamma2 GABA(A) receptor expressed in HEK293 cells after 30 mins by glass fiber filtration assay; type: cell-based; conditions: in the assay text read “after 40 mins” for “after 30 mins”; in short: as §2
T3 sequence (P18507 whole entry): T1 sequence (P18507 whole entry)
T3 sequence (P28472 whole entry): T1 sequence (P28472 whole entry)
T3 sequence (P31644 whole entry): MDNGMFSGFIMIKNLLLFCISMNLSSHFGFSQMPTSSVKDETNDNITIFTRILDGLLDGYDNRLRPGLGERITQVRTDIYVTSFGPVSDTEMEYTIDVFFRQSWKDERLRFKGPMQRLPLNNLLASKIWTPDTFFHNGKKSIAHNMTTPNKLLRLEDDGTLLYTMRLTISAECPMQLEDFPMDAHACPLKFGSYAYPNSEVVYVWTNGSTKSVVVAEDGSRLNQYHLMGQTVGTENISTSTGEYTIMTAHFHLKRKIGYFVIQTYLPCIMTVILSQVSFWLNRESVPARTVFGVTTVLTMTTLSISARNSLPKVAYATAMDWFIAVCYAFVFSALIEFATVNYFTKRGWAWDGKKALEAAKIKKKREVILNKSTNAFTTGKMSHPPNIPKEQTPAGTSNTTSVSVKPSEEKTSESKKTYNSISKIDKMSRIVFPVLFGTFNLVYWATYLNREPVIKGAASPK

[6] = species on record: Homo sapiens; assay: Selectivity ratio of Ki for human recombinant alpha3beta3gamma2 GABA(A) receptor to Ki for human recombinant alpha1beta3gamma2 GABA(A) receptor; in short: as §1
[7] = target: T4, GABA-A receptor; alpha-1/beta-3/gamma-2 (Homo sapiens, UniProt P14867+P18507+P28472); assay: Displacement of [3H]flumazenil human recombinant alpha1beta3gamma2 GABA(A) receptor expressed in HEK293 cells after 30 mins by glass fiber filtration assay; type: cell-based; conditions: in the assay text read “after 40 mins” for “after 30 mins”; in short: as §2
T4 sequence (P14867 whole entry): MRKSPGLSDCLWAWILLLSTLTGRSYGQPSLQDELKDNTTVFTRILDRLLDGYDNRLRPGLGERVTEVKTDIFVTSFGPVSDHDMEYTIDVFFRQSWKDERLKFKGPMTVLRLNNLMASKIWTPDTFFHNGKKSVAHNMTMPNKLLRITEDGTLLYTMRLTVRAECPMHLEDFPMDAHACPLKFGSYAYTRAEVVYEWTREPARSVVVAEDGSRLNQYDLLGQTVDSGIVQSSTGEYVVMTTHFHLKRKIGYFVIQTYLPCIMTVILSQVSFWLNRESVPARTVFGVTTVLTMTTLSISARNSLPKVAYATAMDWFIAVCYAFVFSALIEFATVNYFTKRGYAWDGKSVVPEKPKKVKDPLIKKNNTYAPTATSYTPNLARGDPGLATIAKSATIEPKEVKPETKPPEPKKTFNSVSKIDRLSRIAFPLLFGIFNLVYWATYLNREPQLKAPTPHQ
T4 sequence (P18507 whole entry): T1 sequence (P18507 whole entry)
T4 sequence (P28472 whole entry): T1 sequence (P28472 whole entry)

[8] = species on record: Homo sapiens; assay: Selectivity ratio of Ki for human recombinant alpha2beta3gamma2 GABA(A) receptor to Ki for human recombinant alpha1beta3gamma2 GABA(A) receptor; in short: as §1

Structure (SMILES): Cc1ccc(-n2nc3c4cc(C#Cc5ccccc5)ccc4[nH]c(=O)n3c2=O)cc1
Ki [1]: 40 nM

Structure (SMILES): O=c1[nH]c2ccc(Br)cc2c2nn(-c3ccc(Cl)cc3)c(=O)n12
Ki [1]: 0.6 nM

Structure (SMILES): O=c1[nH]c2ccc(Br)cc2c2nn(-c3ccccc3)c(=O)n12
Ki [1]: 0.24 nM

Structure (SMILES): Cc1ccc(-n2nc3c4cc(CCc5ccsc5)ccc4[nH]c(=O)n3c2=O)cc1
Ratio Ki [2]: 26
Ki [3]: 1.7 nM
Ki [1]: 0.94 nM
Ki [4]: 0.71 nM
Ki [5]: 3.6 nM
Ratio Ki [6]: 5
Ki [7]: 0.14 nM

Structure (SMILES): Cc1ccc(-n2nc3c4cc(Cc5ccsc5)ccc4[nH]c(=O)n3c2=O)cc1
Ki [1]: 0.23 nM

Structure (SMILES): Cc1ccc(-n2nc3c4cc(Br)ccc4[nH]c(=O)n3c2=O)cc1
Ki [1]: 0.47 nM

Structure (SMILES): Cc1ccc(-n2nc3c4cc(Cc5cccc(F)c5)ccc4[nH]c(=O)n3c2=O)cc1
Ki [1]: 2.1 nM

Structure (SMILES): Cc1ccc2[nH]c(=O)n3c(=O)n(-c4ccccc4)nc3c2c1
Ki [3]: 1 nM
Ki [1]: 0.62 nM
Ratio Ki [8]: 2
Ki [4]: 1.3 nM
Ki [7]: 0.43 nM

Structure (SMILES): Cc1ccc(-n2nc3c4cc(CCC(=O)O)ccc4[nH]c(=O)n3c2=O)cc1
Ki [1]: 1.4 nM

Structure (SMILES): O=c1[nH]c2ccc(Br)cc2c2nn(-c3ccccc3F)c(=O)n12
Ki [1]: 0.2 nM

Structure (SMILES): Cc1ccc(-n2nc3c4cc(CCc5ccc(Oc6ccccc6)cc5)ccc4[nH]c(=O)n3c2=O)cc1
Ki [1]: 123 nM

Results, then the compound that gave them:

Ratio Ki [2]: 13
Ki [3]: 4.4 nM
Ki [1]: 0.2 nM
Ki [4]: 2.3 nM
Ki [5]: 9.1 nM
Ratio Ki [6]: 3
Ki [7]: 0.68 nM
Structure (SMILES): Cc1ccc(-n2nc3c4cc(CCc5cccnc5)ccc4[nH]c(=O)n3c2=O)cc1

Ki [1]: 12.4 nM
Structure (SMILES): Cc1ccc(-n2nc3c4cc(CCc5cccc(O)c5)ccc4[nH]c(=O)n3c2=O)cc1

Ki [3]: 65 nM
Ki [1]: 4 nM
Ratio Ki [8]: 18
Ki [4]: 9.7 nM
Ki [5]: 66 nM
Ki [7]: 3.6 nM
Structure (SMILES): Cc1ccc(-n2nc3c4cc(CCc5ccccc5)ccc4[nH]c(=O)n3c2=O)cc1

Ki [1]: 1 nM
Structure (SMILES): Cc1ccc(-n2nc3c4cc(Cc5ccccc5)ccc4[nH]c(=O)n3c2=O)cc1

Ki [1]: 0.17 nM
Structure (SMILES): Cc1ccc(-n2nc3c4cc(CCc5ccncc5)ccc4[nH]c(=O)n3c2=O)cc1

Ki [1]: 0.53 nM
Structure (SMILES): Cc1ccc(-n2nc3c4cc(CCc5ccccn5)ccc4[nH]c(=O)n3c2=O)cc1

Ki [1]: 1570 nM
Structure (SMILES): Cc1ccc(-n2nc3c4cc(CCc5ccc(-c6ccccc6)cc5)ccc4[nH]c(=O)n3c2=O)cc1
